ChEMBL document CHEMBL1124344, “5-Piperazinylalkyl-2(3H)-oxazolones with neuroleptic activity” (J Med Chem, 1989)

Legend:
Rattus norvegicus [1] = test: Activity to evoke catalepsy, after 1 hour of peroral administration in rats at a dose of 200 mg/kg; type: functional; conditions: route oral
Procedure, shortened: (§1)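 Rats fasted overnight and given oral doses in arabic gum suspension (10 mL/kg), 1 h before screening or 1 and 5 h before profile testing. Forelegs placed on a horizontal bar 7 cm high, three times at 5-min intervals. Immobility of at least 15 s counts as catalepsy. ED50 is the dose giving catalepsy in 50% of rats, by probit analysis. Parenthetical entries give the maximal dose and percent activity.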

Mus musculus [2] = test: Anticonvulsant activity against electroshock-induced convulsions, after 5 hour of peroral administration in mouse at a dose of 100 mg/kg; type: functional; conditions: route oral
Procedure, shortened: (§2)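 Compounds were dosed as bases suspended in arabic gum at 10 mL/kg orally, after an overnight fast, with vehicle controls. Protection meant no bilateral forepaw clonic seizures or head twitches (tryptamine), or no tonic hind-limb extension (the other two). ED50 is the dose protecting 50%, by probit analysis.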

Mus musculus [3] = test: Anticonvulsant activity against pentylenetetrazole-induced convulsions, after 1 hour of peroral administration in mouse at a dose of 100 mg/kg; type: functional; conditions: route oral; procedure, shortened: as §2
Rattus norvegicus [4] = test: Inhibition against conditioned avoidance response, after 1 hour of peroral administration in rats at a dose of 40 mg/kg; type: functional; conditions: route oral
Procedure, shortened: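 Male rats were trained in a shuttle box to avoid grid-floor shock by crossing compartments during a warning period. Dosing was oral as a gum arabic suspension at 10 mL/kg after an overnight fast. Percent inhibition was computed against a pretraining test. ED50 is the dose giving 50% inhibition.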

Mus musculus [5] = test: Effect on skeletal muscle tone, after 5 hour of peroral administration in mouse at a dose of 200 mg/kg; type: functional; conditions: Muscle tissue, route oral
Procedure, shortened: (§3)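 Male mice were placed for 1 h on a 60° inclined wire screen just after dosing and 4 h later. In a second test, trained mice hung by the forepaws from a horizontal 1.8 mm wire 15 cm up; normal mice touch it with a hind paw within 2 s and stay ≥1 min. ED50 is the dose making 50% fall. Dosing was oral in gum arabic suspension at 10 mL/kg after an overnight fast.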

Rattus norvegicus [6] = test: Inhibitory activity against norepinephrine-induced lethality, after 1 hour of peroral administration in rat at a dose of 40 mg/kg; type: functional; conditions: route oral
Procedure, shortened: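 Rats (80–90 g) dosed orally (arabic gum, 10 mL/kg) 1 or 5 h before norepinephrine 0.5 mg/kg iv, which kills unprotected rats within 30 min. ED50 is the dose protecting 50% of rats from lethality, by probit analysis.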

Mus musculus [7] = test: Potentiation against pentobarbital-induced sleeping, after 5 hour of peroral administration in mouse at a dose of 100 mg/kg; type: functional; conditions: route oral
Procedure, shortened: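 Female mice fasted overnight, dosed orally 1 or 5 h beforehand as arabic gum suspension, 10 mL/kg, with vehicle controls. Subhypnotic pentobarbital 10 mg/kg iv; 3 min later placed on back, effect scored as complete loss of righting reflex for at least 15 s. ED50 = dose producing this in 50% of mice, probit analysis.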

Rattus norvegicus [8] = test: Antagonistic activity against apomorphine-induced stereotypy in rats, by administering perorally at a dose of 100 mg/kg; type: functional; conditions: route oral
Procedure, shortened: (§4)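 Male rats fasted overnight and given oral doses in arabic gum suspension (10 mL/kg) 1 h, or 1 and 5 h, before challenge. Apomorphine 3 mg/kg iv, with stereotypy observed 20 min later. ED50 is the dose inhibiting stereotypy in 50% of rats, per Janssen's method. Parenthetical entries give the maximal dose and percent activity.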

Rattus norvegicus [9] = test: Activity to evoke catalepsy in rats, by administering perorally at a dose of 200 mg/kg; type: functional; conditions: route oral; procedure, shortened: as §1
Mus musculus [10] = test: Anticonvulsant activity against electroshock-induced convulsions, after 1 hour of peroral administration in mouse at a dose of 100 mg/kg; type: functional; conditions: route oral; procedure, shortened: as §2
Mus musculus [11] = test: Activity of inclined screen in mouse, after 5 hour of peroral administration in mouse at a dose of 100 mg/kg; type: functional; conditions: route oral
Procedure, shortened: (§5)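 Male mice dosed orally (arabic gum suspension, 10 mL/kg, fasted overnight) 1 or 5 h before testing. Placed for 1 h on a wire screen bent at 60° to the horizontal. Ataxic or miorelaxed mice slide off. ED50 is the dose at which 50% of mice fall, by probit analysis. Ten animals per dose, with vehicle controls.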

Mus musculus [12] = test: Anticonvulsant activity against pentylenetetrazole-induced convulsions, after 1 hour of peroral administration in mouse at a dose of 40 mg/kg; type: functional; conditions: route oral
Procedure, shortened: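 Male mice dosed orally (arabic gum, 10 mL/kg) 1 or 5 h before challenge with tryptamine 100 mg/kg iv, pentylenetetrazol 110 mg/kg ip, or maximal electroshock. Protection means no bilateral forepaw clonic seizures and head twitches (tryptamine) or no tonic hind-limb extension (others). ED50 protects 50% of mice.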

Mus musculus [13] = test: Inhibition of spontaneous motor activity after 5 hour of peroral administration in mouse; type: functional; conditions: po
Procedure, shortened: (§6)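 Mice in groups of five were dosed orally with gum arabic suspensions at 10 mL/kg after an overnight fast, with a vehicle control group. Locomotion was counted for 10 min in a photocell activity cage, in at least two groups per dose. ED50, by probit analysis, is the dose giving 50% inhibition against controls.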

Mus musculus [14] = test: Effect on skeletal muscle tone, after 5 hour of peroral administration in mouse at a dose of 100 mg/kg; type: functional; conditions: Muscle tissue, route oral; procedure, shortened: as §3
Rattus norvegicus [15] = test: Antagonistic activity against apomorphine-induced stereotypy, after 5 hour of peroral administration in rats at a dose of 100 mg/kg; type: functional; conditions: route oral; procedure, shortened: as §4
Mus musculus [16] = test: Contractile activity in skeletal muscles, after 1 hour of peroral administration in mouse at dose of 0 mg/kg; type: functional; conditions: Muscle tissue, route oral; procedure, shortened: as §3
Mus musculus [17] = test: Anticonvulsant activity against pentylenetetrazole-induced convulsions, after 1 hour of peroral administration in mouse at dose of 100 mg/kg; type: functional; conditions: route oral; procedure, shortened: as §2
Mus musculus [18] = test: Anticonvulsant activity against electroshock-induced convulsions, after 5 hour of peroral administration in mouse at dose of 100 mg/kg; type: functional; conditions: route oral; procedure, shortened: as §2
Mus musculus [19] = test: Anticonvulsant activity against pentylenetetrazole-induced convulsions, after 5 hour of peroral administration in mouse at dose of 100 mg/kg; type: functional; conditions: route oral; procedure, shortened: as §2
Mus musculus [20] = test: Activity of inclined screen in mouse, after 5 hour of peroral administration in mouse at dose of 100 mg/kg; type: functional; conditions: route oral; procedure, shortened: as §5
Mus musculus [21] = test: Inhibitory activity against tremorine-induced tremors, after 5 hour of peroral administration in mouse at dose of 60 mg/kg; type: functional; conditions: route oral
Procedure, shortened: (§7)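 Male mice fasted overnight, dosed orally with arabic gum suspension (10 mL/kg) 1 or 5 h before test, vehicle controls included. Tremorine 20 mg/kg ip given 1 h after compounds; central (tremor) and peripheral (salivation) parasympathetic signs recorded. ED50 = dose protecting 50% of animals, by probit analysis.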

Mus musculus [22] = test: Anticonvulsant activity against pentylenetetrazole-induced convulsions, after 1 hour of peroral administration in mouse at a dose of 15 mg/kg; type: functional; conditions: route oral; procedure, shortened: as §2
Mus musculus [23] = test: Inhibitory activity against tremorine-induced tremors, after 5 hour of peroral administration in mouse at dose 7.5 mg/kg; type: functional; conditions: route oral; procedure, shortened: as §7
Mus musculus [24] = test: Inhibition of spontaneous locomotor activity, after 1 hour of peroral administration in mouse; type: functional; conditions: po; procedure, shortened: as §6
dog (Canis familiaris) [25] = test: Antagonistic activity against apomorphine-induced emesis, after 5 hour of peroral administration in dogs; conditions: Canis lupus familiaris, po
Mus musculus [26] = test: Inhibition of spontaneous locomotor activity, after 5 hour of peroral administration in mouse; type: functional; conditions: po; procedure, shortened: as §6
dog (Canis familiaris) [27] = test: Antagonistic activity against apomorphine-induced emesis, after 5 hour of peroral administration in dogs; conditions: Canis lupus familiaris, po; remark: listed apart in the source

For `O=c1[nH]c(-c2ccc(F)cc2)c(CCN2CCN(c3cc(Cl)cc(Cl)c3)CC2)o1` [LODIPERONE], the inhibition in vivo at 200 mg/kg (Rattus norvegicus [1]) was 0%, the inhibition in vivo at 100 mg/kg (Mus musculus [2]) was 0% and the inhibition in vivo at 100 mg/kg (Mus musculus [3]) was 0%. For the same molecule, the inhibition in vivo at 40 mg/kg (Rattus norvegicus [4]) was 44%, the inhibition in vivo at 200 mg/kg (Mus musculus [5]) was 0% and the inhibition in vivo at 40 mg/kg (Rattus norvegicus [6]) was 10%. It also gave an inhibition in vivo at 100 mg/kg (Mus musculus [7]) of 0%, an inhibition in vivo at 100 mg/kg (Rattus norvegicus [8]) of 0% and an inhibition in vivo at 200 mg/kg (Rattus norvegicus [9]) of 0%. For the same molecule, the inhibition in vivo at 100 mg/kg (Mus musculus [10]) was 0% and the inhibition in vivo at 100 mg/kg (Mus musculus [11]) was 0%.

Work on `COc1ccccc1N1CCN(CCCC(=O)c2ccc(F)cc2)CC1` [FLUANISONE] yielded an inhibition in vivo at 40 mg/kg (Mus musculus [12]) of 0%, an ED50 (Mus musculus [13]) of 15.7 mg/kg and an inhibition in vivo at 100 mg/kg (Mus musculus [14]) of 0%. The inhibition in vivo at 100 mg/kg (Rattus norvegicus [15]) was 0%.

For `COc1ccccc1N1CCN(CCc2oc(=O)[nH]c2-c2ccc(F)cc2)CC1` [ZOLOPERONE], the ED50 (Mus musculus [16]) was 179 mg/kg, the inhibition in vivo at 100 mg/kg (Mus musculus [17]) was 0% and the inhibition in vivo at 100 mg/kg (Mus musculus [18]) was 0%. The inhibition in vivo at 100 mg/kg (Mus musculus [19]) was 0%, the inhibition in vivo at 100 mg/kg (Mus musculus [20]) was 0% and the inhibition in vivo at 60 mg/kg (Mus musculus [21]) was 0%.

For `CN(C)CCCN1c2ccccc2Sc2ccc(Cl)cc21` [CHLORPROMAZINE], the inhibition in vivo at 15 mg/kg (Mus musculus [22]) was 0%, the inhibition in vivo at 7.5 mg/kg (Mus musculus [23]) was 15% and the ED50 (Mus musculus [24]) was 2.9 mg/kg. The ED50 (dog (Canis familiaris) [25]) was 7.5 mg/kg and the ED50 (Mus musculus [26]) was 4.8 mg/kg.

In the case of `O=C(CCCN1CCC(O)(c2ccc(Cl)cc2)CC1)c1ccc(F)cc1` [HALOPERIDOL], the ED50 (dog (Canis familiaris) [27]) is reported as 0.04 mg/kg.
